What all share (type): functional
Assay [1] has as its system MDA-N. In words: Concentration which reduced cell growth to 50 % of level against MDA-N breast cancer line. The following applies: Homo sapiens.
Assay [2] relates to NCI-H460. Kind of assay: compound was tested for concentration which reduced cell growth to 50 % of level against NCI-H460 non -small-cell lung cancer cell line. Particulars: Homo sapiens.
The test system of assay [3] is SF-295. Kind of assay: Concentration which reduced cell growth to 50 % of level against SF-295 CNS cancer line. Particulars: Homo sapiens.
The subject of assay [4] is PC-3. Kind of assay: Concentration which reduced cell growth to 50 % of level against PC-3 prostate cancer line. Particulars: Homo sapiens.
Assay [5] relates to Tumor Cell line. Kind of assay: Cytotoxic effect in human tumor cell lines, tested by the National Cancer Institute. The following applies: read-out: Average LogGI50 (converted).
Assay [6] concerns OVCAR-3. Kind of assay: Concentration which reduced cell growth to 50 % of level against OVCAR-3 ovarian cancer line. Particulars: Homo sapiens.
Assay [7] relates to MDA-MB-435. Kind of assay: Concentration which reduced cell growth to 50 % of level against MDA-MB-435 breast cancer line. Particulars: Homo sapiens.
The subject of assay [8] is HL-60. In words: Concentration which reduced cell growth to 50 % of level against HL-60 (TB) leukemia cell line. The following applies: Homo sapiens.
Assay [9] has as its system 786-0. Kind of assay: Concentration which reduced cell growth to 50 % of level against 786-0 renal cancer line. The following applies: Homo sapiens.
The test system of assay [10] is U-251. Kind of assay: Concentration which reduced cell growth to 50 % of U251 cancer line. Particulars: Homo sapiens.
For assay [11], the system named is SK-MEL-5. Kind of assay: Concentration which reduced cell growth to 50 % of level against SK-MEL-5 melanoma cell line. The following applies: Homo sapiens.
The test system of assay [12] is HCT-116. Kind of assay: Concentration which reduced cell growth to 50 % of level against HCT116 colon cancer cell line. The following applies: Homo sapiens.
The target in assay [13] is Tubulin beta chain (Bos taurus, UniProt Q6B856). Kind of assay: Inhibition of bovine tubulin polymerization.
Tubulin beta chain, sequence (Q6B856 whole entry): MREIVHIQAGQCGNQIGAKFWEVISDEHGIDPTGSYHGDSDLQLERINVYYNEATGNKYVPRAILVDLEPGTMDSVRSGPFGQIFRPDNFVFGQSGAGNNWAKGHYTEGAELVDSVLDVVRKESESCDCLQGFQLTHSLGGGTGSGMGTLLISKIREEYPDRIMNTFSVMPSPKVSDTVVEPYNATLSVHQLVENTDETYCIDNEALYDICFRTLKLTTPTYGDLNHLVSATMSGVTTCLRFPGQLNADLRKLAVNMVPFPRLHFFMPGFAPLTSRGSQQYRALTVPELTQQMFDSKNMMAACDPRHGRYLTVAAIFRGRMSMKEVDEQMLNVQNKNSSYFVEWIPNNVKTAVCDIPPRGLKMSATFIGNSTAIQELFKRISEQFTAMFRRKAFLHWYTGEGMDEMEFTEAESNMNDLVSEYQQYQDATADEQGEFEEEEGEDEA
Assay [14] relates to NCI-H460. Kind of assay: Concentration which reduced cell growth to 50 % of level against NCI-H460 non -small-cell lung cancer cell line. The following applies: Homo sapiens.
Assay [15] addresses Tubulin alpha chain (Sus scrofa) (UniProt P02550). In words: Inhibition of colchicine binding and evaluated only when polymerization IC50 <=1 uM. The essentials:
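Electrophoretically homogeneous bovine brain tubulin (1.0 µM) incubated 20 min at 37 °C with 5.0 µM [3H]colchicine and 5.0 µM inhibitor in 1.0 M monosodium glutamate (pH 6.6), 1 mM MgCl2, 0.1 mM GTP, 5% (v/v) DMSO. Mixtures filtered through two stacked DEAE-cellulose filters and washed with water. Bound radioactivity counted by liquid scintillation.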

This note sets out measurements from ChEMBL document CHEMBL1130090, “Antitumor agents. 174. 2',3',4',5,6,7-Substituted 2-phenyl-1,8-naphthyridin-4-ones: their synthesis, cytotoxicity, and inhibition of tubulin polymerization” (J Med Chem, 1997).

Where only a bound is given, the exact number is not on record here.

Tubulin alpha chain (Sus scrofa), sequence (P02550 whole entry, looked up): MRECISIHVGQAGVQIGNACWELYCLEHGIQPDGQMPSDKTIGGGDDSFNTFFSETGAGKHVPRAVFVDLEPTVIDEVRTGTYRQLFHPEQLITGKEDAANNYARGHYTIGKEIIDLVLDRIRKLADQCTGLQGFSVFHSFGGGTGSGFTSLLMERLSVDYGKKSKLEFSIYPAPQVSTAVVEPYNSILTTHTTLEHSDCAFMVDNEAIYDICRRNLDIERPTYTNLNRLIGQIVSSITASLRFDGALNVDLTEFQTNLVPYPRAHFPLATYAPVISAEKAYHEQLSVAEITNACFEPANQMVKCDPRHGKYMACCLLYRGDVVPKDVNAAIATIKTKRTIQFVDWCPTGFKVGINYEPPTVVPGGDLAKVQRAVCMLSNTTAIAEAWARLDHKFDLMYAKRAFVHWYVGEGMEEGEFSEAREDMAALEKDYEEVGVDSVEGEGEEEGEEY

In the case of `COc1ccc(-c2cc(O)c3c(C)cc(C)nc3n2)cc1`, the GI50 in assay [1] was 33100 nM; in assay [2], 40700 nM; in assay [3] it was 42700 nM; in [4], 24000 nM; in [5] it was 33100 nM; in assay [6], 32400 nM. Moreover, the GI50 is 28800 nM in assay [7]; 15500 nM in [8]; 58900 nM in assay [9]; 91200 nM in assay [10]; 17800 nM in assay [11]; 36300 nM in assay [12]. Further, the IC50 (as a rule, the concentration at which inhibition is half-maximal) in assay [13] was above 40000 nM.
Consider `COc1cccc(-c2cc(O)c3c(C)ccnc3n2)c1`, for which the GI50 in assay [1] is below 10 nM; in assay [14], 47.9 nM; in assay [3] it was 28.8 nM; in assay [4], 26.3 nM; in [5], 58.9 nM; in [6], 25.7 nM. For the same compound, the GI50 was below 10 nM in [7]; 12.9 nM in assay [8]; 51.3 nM in assay [9]; 58.9 nM in assay [10]; 22.4 nM in assay [11]; 44.7 nM in [12]. Moreover, in [15], the inhibition – broadly, the drop in the measured response relative to a control, in per cent – was 28%. In assay [13], this compound had an IC50 of 620 nM.
On to `Cc1cc(C)c2c(O)cc(-c3ccc(Cl)cc3)nc2n1`, for which the GI50 is 3630 nM in [1]; 22400 nM in [2]; 16200 nM in [3]; 6310 nM in assay [4]; 19500 nM in assay [5]; 18200 nM in [6]. The GI50 in assay [7] is 4070 nM; in [8], 25100 nM; in [9], 21400 nM; in assay [10], 30200 nM; in [11], 14100 nM; in assay [12] it was 14800 nM. The midpoint of inhibition in assay [13], the IC50, lay at 32000 nM.
With `COc1cccc(-c2cc(O)c3c(C)cc(C)nc3n2)c1`, the GI50 was below 10 nM in [1]; 447 nM in assay [2]; 417 nM in assay [3]; 309 nM in assay [4]; 646 nM in assay [5]; 251 nM in [6]. Also, the GI50 in assay [7] is below 10 nM; in assay [8] it was 174 nM; in [9] it was 437 nM; in [10] it was 170 nM; in assay [11], 288 nM; in [12], 407 nM. The inhibition in [15] stood at 22%. The compound also yielded an IC50 in assay [13] of 880 nM.
Regarding `COc1cccc(-c2cc(=O)c3ccc(C)nc3[nH]2)c1`, the GI50 in assay [1] was 11 nM; in assay [14], 43.6 nM; in assay [3], 30.2 nM; in assay [4], 33.1 nM; in [5], 57.5 nM; in assay [6] it was 22.4 nM. The GI50 in assay [7] was below 10 nM; in [8], 18.2 nM; in assay [9], 53.7 nM; in assay [10], 53.7 nM; in assay [11] it was 33.9 nM; in assay [12], 46.8 nM. In assay [15], this compound yielded an inhibition of 29%.
With `COc1cccc(-c2cc(O)c3cccnc3n2)c1`, the GI50 was below 10 nM in assay [1]; 91.2 nM in assay [14]; 52.5 nM in assay [3]; 93.3 nM in assay [4]; 135 nM in assay [5]; 55 nM in assay [6]. Also, the GI50 was below 10 nM in assay [7]; 16.2 nM in assay [8]; 61.7 nM in [9]; 55 nM in assay [10]; 53.7 nM in assay [11]; 36.3 nM in [12]. This compound had an inhibition in assay [15] of 27%. Further, in [13], the IC50 stood at 960 nM.
On to `COc1cccc(-c2cc(O)c3cc(Cl)cnc3n2)c1`, for which the GI50 in [1] is 31.6 nM; in [14], 63.1 nM; in [3], 60.3 nM; in [4], 138 nM; in assay [5], 97.7 nM; in assay [6] it was 490 nM. Also, the GI50 in assay [7] is 32.4 nM; in [8], 26.9 nM; in [9] it was 427 nM; in assay [10] it was 200 nM; in assay [11], 126 nM; in assay [12], 120 nM. This compound also showed an inhibition in assay [15] of 35%. In addition, the IC50 in assay [13] is 730 nM.
Consider `Cc1ccnc2nc(-c3ccc(F)cc3)cc(O)c12`, for which the GI50 is 3550 nM in assay [1]; 32400 nM in assay [2]; 79400 nM in assay [3]; 51300 nM in assay [4]; 38000 nM in [5]; 56200 nM in assay [6]. Besides, the GI50 in assay [7] was 2880 nM; in [8], 4790 nM; in assay [9], 33900 nM; in assay [10], 36300 nM; in assay [11], 16200 nM; in [12], 16200 nM. Also, the IC50 in [13] amounted to 18000 nM.
In turn, `COc1cc([C@@H]2c3cc4c(cc3[C@H](O)[C@H]3COC(=O)[C@H]23)OCO4)cc(OC)c1OC` [PODOFILOX] gave an inhibition in assay [15] of 76%. In addition, the GI50 in [5] was 28.8 nM.
On to `COc1cccc(-c2cc(O)c3cc(C)cnc3n2)c1`, for which the GI50 in assay [1] is below 10 nM; in assay [14], 43.6 nM; in assay [3], 37.1 nM; in assay [4], 42.7 nM; in assay [5] it was 95.5 nM; in assay [6], 41.7 nM. For the same compound, the GI50 was below 10 nM in [7]; 19.1 nM in assay [8]; 37.1 nM in assay [9]; 44.7 nM in assay [10]; 25.7 nM in assay [11]; 22.4 nM in assay [12]. The inhibition in [15] stood at 31%. The IC50 in [13] is 800 nM.
`COc1ccc(-c2cc(O)c3cc(C)cnc3n2)cc1`: the GI50 is 1700 nM in [1]; 4070 nM in assay [2]; 5250 nM in [3]; 5370 nM in assay [4]; 6170 nM in assay [5]; 2950 nM in assay [6]. Moreover, the GI50 in assay [7] is 1820 nM; in [8], 2290 nM; in assay [9] it was 5130 nM; in assay [10] it was 4170 nM; in [11], 3720 nM; in assay [12], 4170 nM. In addition, the IC50 in assay [13] was found to be 7700 nM.
For the compound `COc1ccccc1-c1cc(O)c2c(C)ccnc2n1`, the GI50 in assay [1] is 8320 nM; in assay [2] it was 24000 nM; in [3], 23400 nM; in assay [4], 20900 nM; in [5] it was 2820 nM; in [6] it was 12900 nM. Besides, the GI50 was 6460 nM in assay [7]; 20900 nM in [8]; 60300 nM in assay [9]; 35500 nM in [10]; 22400 nM in [11]; 7590 nM in [12]. For the same compound, half-maximal inhibition in [13] (IC50) was put at 20000 nM.
`Cc1cnc2nc(-c3ccc(F)cc3)cc(O)c2c1`: the GI50 in assay [1] is 3020 nM; in assay [14], 33900 nM; in [3] it was 29500 nM; in [4], 25700 nM; in [5], 26300 nM; in assay [6], 22400 nM. The GI50 in assay [7] is 2630 nM; in [8], 2400 nM; in [9], 32400 nM; in assay [10], 25100 nM; in assay [11], 21900 nM; in assay [12] it was 24000 nM. In assay [13], half-maximal inhibition (IC50) required 20000 nM.
